Data published in ChEMBL document CHEMBL2417457, “Octahydropyrrolo[3,4-c]pyrrole negative allosteric modulators of mGlu1” (Bioorg Med Chem Lett, 2013).
Activity calls are given as the source filed them. The rule behind the calls is not given here.

Columns and labels:
[1] = molecular target: T1, Metabotropic glutamate receptor 1 (Homo sapiens, UniProt Q13255); assay: Negative allosteric modulation of human mGlu1 receptor expressed in HEK293A TREx cells assessed as calcium flux after 45 mins; format: functional, cell-based, HEK293-A
Summary of the method: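 HEK293A TREx cells stably expressing human mGlu1 were induced overnight with 50 ng/mL tetracycline at 37 °C. Ten-point 1:3 compound series were added for 2.3 min, then an EC20 of glutamate, then an EC80 of glutamate 1.9 min later. Ca2+ flux was read for 1.7 min. Values are the average of n ≥ 3.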
Target sequence in this assay (Q13255 whole entry): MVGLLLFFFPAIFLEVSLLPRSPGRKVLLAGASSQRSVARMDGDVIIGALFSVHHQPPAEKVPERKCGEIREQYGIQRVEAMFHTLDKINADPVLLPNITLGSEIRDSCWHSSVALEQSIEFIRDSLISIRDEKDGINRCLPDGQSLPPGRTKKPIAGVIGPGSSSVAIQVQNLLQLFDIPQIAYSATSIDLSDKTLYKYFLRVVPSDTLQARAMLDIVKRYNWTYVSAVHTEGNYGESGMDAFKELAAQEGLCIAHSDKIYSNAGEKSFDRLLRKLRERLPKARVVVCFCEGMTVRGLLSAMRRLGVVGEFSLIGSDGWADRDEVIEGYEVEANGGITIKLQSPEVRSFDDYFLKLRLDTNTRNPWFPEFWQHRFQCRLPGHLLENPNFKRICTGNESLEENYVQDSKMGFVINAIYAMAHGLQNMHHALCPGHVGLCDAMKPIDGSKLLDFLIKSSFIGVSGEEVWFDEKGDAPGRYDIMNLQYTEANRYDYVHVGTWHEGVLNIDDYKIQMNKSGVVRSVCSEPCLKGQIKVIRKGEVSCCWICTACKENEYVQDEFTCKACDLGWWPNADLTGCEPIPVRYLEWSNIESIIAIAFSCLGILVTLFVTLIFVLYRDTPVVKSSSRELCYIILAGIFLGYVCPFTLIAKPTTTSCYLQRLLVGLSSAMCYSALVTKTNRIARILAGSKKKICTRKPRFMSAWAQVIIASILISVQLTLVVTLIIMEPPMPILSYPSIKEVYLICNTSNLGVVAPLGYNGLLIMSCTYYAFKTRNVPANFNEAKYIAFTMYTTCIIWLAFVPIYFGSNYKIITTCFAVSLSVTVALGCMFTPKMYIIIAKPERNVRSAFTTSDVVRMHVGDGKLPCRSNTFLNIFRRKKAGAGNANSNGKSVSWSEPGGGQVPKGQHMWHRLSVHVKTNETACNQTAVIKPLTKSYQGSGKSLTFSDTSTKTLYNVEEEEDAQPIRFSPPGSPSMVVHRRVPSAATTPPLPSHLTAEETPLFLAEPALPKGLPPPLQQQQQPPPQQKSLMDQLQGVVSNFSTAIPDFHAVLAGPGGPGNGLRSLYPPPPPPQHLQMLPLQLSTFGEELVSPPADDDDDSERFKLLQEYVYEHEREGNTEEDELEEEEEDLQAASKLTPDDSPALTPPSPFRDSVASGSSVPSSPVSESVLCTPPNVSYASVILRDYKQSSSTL

[2] = molecular target: T1, Metabotropic glutamate receptor 1; assay: Negative allosteric modulation of human mGlu1 receptor expressed in HEK293A TREx cells assessed as calcium flux at 30 uM after 45 mins relative to glutamate; format: functional, cell-based; settings: HEK293-A
Summary of the method: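 Tetracycline-induced HEK293A TREx cells expressing human mGlu1 were loaded with Fluo-4 for Ca2+ flux. Test compound was given at 30 μM. Response amplitude is expressed as a percentage of the maximal response to 100 μM glutamate, averaged over n ≥ 3.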
Target sequence in this assay (Q13255 19-1194 limits assumed): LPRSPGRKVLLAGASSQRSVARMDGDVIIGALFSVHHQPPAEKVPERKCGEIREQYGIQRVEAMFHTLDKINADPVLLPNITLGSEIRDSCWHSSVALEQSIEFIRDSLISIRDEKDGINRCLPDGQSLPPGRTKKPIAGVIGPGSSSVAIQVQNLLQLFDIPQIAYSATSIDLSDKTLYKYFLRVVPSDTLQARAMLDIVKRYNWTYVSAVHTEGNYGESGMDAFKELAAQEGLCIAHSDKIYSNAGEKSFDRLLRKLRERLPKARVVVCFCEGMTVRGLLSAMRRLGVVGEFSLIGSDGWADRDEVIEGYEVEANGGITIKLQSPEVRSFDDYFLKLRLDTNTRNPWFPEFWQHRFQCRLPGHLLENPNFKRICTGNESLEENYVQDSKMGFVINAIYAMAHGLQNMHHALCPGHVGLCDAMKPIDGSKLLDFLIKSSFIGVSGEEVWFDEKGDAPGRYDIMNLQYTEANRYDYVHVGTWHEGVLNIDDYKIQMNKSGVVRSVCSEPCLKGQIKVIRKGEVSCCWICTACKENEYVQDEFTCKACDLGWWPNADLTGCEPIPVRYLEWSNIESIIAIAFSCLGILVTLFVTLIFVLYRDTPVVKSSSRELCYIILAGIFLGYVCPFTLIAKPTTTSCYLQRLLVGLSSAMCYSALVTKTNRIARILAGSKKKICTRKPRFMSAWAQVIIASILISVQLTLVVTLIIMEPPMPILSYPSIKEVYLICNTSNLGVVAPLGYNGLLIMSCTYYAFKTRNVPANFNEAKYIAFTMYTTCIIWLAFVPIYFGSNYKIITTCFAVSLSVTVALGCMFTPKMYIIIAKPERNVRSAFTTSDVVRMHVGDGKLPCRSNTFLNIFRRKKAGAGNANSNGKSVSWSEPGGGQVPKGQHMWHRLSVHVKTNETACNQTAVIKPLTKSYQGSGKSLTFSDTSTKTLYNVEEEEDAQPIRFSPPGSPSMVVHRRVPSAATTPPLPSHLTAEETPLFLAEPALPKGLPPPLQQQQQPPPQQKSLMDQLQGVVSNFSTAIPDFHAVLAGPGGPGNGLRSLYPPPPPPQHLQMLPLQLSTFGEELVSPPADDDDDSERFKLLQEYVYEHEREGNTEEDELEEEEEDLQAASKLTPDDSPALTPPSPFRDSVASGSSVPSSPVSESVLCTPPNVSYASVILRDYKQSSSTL

[3] = tested on: Plasma; assay: Fraction unbound in rat plasma; format: ADME, cell-free
Summary of the method: (§1)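 Unbound fraction was determined by equilibrium dialysis against rat plasma or rat brain homogenate.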

[4] = molecular target: Metabotropic glutamate receptor 2 (Homo sapiens) (UniProt Q14416); assay: Negative allosteric modulation of mGlu2 receptor (unknown origin) by cell based assay
Summary of the method: (§2)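 Selectivity against other mGlu subtypes was tested in cell-based functional assays with compound at 10 μM.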

[5] = tested on: Brain; assay: Fraction unbound in rat brain; format: ADME, tissue-based; summary of the method: as §1
[6] = molecular target: Metabotropic glutamate receptor 3 (Homo sapiens) (UniProt Q14832); assay: Negative allosteric modulation of mGlu3 receptor (unknown origin) by cell based assay; summary of the method: as §2
[7] = molecular target: T2, Cytochrome P450 1A2 (Homo sapiens, UniProt P05177); assay: Inhibition of CYP1A2 in human liver microsomes in presence of NADPH; format: ADME, Microsome
T2 sequence (P05177 whole entry): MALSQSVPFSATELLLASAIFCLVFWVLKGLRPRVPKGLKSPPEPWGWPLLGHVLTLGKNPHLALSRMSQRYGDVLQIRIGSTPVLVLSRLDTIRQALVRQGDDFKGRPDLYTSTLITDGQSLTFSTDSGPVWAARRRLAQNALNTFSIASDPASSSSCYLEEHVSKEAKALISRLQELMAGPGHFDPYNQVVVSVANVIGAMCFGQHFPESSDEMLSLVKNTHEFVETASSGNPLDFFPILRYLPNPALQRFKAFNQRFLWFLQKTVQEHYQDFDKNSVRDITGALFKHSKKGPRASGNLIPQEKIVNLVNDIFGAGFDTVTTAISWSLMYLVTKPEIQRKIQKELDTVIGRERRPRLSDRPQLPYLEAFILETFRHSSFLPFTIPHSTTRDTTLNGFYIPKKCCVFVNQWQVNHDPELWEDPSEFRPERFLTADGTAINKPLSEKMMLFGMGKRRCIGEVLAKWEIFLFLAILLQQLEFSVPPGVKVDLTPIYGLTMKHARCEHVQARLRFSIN

[8] = molecular target: Metabotropic glutamate receptor 6 (Homo sapiens) (UniProt O15303); assay: Negative allosteric modulation of mGlu6 receptor (unknown origin) by cell based assay; summary of the method: as §2
[9] = molecular target: Cytochrome P450 2C9 (Homo sapiens, UniProt P11712); assay: Inhibition of CYP2C9 in human liver microsomes in presence of NADPH; format: ADME, Microsome
Chain of Cytochrome P450 2C9 (P11712 whole entry): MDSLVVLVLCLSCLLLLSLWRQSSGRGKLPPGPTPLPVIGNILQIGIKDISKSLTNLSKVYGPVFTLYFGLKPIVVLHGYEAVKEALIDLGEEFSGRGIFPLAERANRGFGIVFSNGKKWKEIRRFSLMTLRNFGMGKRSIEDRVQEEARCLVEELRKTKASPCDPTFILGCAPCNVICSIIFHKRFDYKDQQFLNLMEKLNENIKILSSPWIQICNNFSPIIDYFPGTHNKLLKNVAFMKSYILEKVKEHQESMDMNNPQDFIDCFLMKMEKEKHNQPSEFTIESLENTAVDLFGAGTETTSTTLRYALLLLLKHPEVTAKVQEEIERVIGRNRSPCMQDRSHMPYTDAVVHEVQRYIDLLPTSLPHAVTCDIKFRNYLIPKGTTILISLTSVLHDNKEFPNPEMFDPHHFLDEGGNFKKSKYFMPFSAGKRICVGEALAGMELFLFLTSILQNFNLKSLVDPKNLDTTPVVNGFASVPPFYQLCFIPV

[10] = molecular target: Metabotropic glutamate receptor 8 (Homo sapiens) (UniProt O00222); assay: Negative allosteric modulation of mGlu8 receptor (unknown origin) by cell based assay; summary of the method: as §2
[11] = molecular target: Metabotropic glutamate receptor 5 (Rattus norvegicus, UniProt P31424); assay: Negative allosteric modulation of mGlu5 receptor (unknown origin) by cell based assay
[12] = molecular target: Metabotropic glutamate receptor 4 (Homo sapiens) (UniProt Q14833); assay: Negative allosteric modulation of mGlu4 receptor (unknown origin) by cell based assay; summary of the method: as §2
Chain of Metabotropic glutamate receptor 4 (Homo sapiens) (Q14833 whole entry): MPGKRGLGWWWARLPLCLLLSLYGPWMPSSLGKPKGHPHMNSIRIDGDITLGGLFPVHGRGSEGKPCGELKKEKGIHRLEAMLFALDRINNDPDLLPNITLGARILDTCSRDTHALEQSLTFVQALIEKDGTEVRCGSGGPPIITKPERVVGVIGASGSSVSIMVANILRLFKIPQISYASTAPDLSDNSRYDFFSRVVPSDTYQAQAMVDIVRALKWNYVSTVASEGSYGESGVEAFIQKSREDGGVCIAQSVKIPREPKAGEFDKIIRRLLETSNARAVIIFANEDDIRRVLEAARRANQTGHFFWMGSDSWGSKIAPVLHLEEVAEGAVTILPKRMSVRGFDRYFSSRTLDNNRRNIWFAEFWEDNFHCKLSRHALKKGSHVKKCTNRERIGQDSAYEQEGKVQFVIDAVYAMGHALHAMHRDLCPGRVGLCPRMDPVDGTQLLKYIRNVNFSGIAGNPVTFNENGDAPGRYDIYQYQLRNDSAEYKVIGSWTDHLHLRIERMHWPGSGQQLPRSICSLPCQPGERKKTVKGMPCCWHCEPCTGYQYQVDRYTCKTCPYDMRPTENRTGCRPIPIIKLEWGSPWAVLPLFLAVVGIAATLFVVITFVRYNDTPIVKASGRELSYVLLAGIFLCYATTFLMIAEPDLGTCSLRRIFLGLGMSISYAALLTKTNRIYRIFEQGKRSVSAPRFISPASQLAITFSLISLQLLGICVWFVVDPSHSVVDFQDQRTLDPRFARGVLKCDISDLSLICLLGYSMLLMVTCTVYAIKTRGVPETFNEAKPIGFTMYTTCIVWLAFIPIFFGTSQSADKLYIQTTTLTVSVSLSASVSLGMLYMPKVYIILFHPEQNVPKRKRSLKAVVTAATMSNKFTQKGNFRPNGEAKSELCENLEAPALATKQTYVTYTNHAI

[13] = molecular target: Cytochrome P450 3A4 (Homo sapiens, UniProt P08684); assay: Inhibition of CYP3A4 in human liver microsomes in presence of NADPH; format: ADME, Microsome
Chain of Cytochrome P450 3A4 (P08684 whole entry): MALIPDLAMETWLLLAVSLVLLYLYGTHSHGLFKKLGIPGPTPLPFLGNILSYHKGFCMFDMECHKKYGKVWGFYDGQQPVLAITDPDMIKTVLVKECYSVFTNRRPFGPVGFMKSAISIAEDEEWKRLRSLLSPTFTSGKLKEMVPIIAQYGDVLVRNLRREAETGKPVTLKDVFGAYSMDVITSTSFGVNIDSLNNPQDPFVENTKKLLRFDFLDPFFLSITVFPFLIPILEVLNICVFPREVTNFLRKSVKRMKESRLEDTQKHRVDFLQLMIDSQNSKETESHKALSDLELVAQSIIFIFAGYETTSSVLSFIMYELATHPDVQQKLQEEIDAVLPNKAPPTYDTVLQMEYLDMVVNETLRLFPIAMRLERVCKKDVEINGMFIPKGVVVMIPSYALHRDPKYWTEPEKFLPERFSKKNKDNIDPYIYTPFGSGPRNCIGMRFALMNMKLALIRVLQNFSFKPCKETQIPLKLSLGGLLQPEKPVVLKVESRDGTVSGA

[14] = molecular target: Cytochrome P450 2D6 (Homo sapiens, UniProt P10635); assay: Inhibition of CYP2D6 in human liver microsomes in presence of NADPH; format: ADME, Microsome
Chain of Cytochrome P450 2D6 (P10635 whole entry): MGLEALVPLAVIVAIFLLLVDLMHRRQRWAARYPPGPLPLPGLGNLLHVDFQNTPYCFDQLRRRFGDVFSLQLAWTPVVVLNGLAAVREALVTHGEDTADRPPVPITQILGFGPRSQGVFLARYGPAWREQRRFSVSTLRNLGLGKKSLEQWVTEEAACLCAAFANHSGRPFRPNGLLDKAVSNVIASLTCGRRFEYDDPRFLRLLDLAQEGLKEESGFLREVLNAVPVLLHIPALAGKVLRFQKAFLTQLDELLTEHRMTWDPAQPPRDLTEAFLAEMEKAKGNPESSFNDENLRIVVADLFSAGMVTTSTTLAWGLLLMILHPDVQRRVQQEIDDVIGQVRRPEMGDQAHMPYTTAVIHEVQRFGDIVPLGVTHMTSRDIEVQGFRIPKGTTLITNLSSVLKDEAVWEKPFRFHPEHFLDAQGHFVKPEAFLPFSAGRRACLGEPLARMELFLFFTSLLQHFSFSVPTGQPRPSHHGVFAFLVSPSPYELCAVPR

[15] = molecular target: T1, Metabotropic glutamate receptor 1; assay: Negative allosteric modulation of human mGlu1 receptor up to 30 uM
Target sequence in this assay (Q13255 whole entry, looked up): as the sequence (Q13255 whole entry) above

[16] = molecular target: T3, 5-hydroxytryptamine receptor 3A (Homo sapiens) (UniProt P46098); assay: Binding affinity to human 5HT3 receptor by radioligand binding assay; settings: concentration not given here
T3 sequence (whole entry): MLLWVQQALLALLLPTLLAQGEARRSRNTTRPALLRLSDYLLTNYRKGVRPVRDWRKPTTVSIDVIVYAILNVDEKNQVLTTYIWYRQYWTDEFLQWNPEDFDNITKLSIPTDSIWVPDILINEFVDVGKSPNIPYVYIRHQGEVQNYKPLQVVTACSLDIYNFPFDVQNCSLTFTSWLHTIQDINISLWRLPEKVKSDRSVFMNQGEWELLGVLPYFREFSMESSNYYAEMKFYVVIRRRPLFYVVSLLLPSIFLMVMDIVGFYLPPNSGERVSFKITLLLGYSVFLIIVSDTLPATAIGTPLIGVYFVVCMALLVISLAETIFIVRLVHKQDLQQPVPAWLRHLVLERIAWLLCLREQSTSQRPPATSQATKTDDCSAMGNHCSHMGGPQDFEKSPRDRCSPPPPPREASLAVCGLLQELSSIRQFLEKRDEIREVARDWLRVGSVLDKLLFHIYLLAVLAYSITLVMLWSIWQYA
Summary of the method: (§3)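 Compound was screened at 10 μM in a commercial radioligand binding panel of 68 GPCRs, ion channels, kinases and transporters.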

[17] = organism: Rattus norvegicus; assay: Binding affinity to rat sodium channel site 2 by radioligand binding assay; settings: concentration not given here; summary of the method: as §3
[18] = molecular target: Metabotropic glutamate receptor 5 (Rattus norvegicus) (UniProt P31424); assay: Negative allosteric modulation of rat mGlu5 receptor at 30 uM relative to glutamate
[19] = molecular target: Kappa-type opioid receptor (Homo sapiens) (UniProt P41145); assay: Binding affinity to human kappa opioid receptor by radioligand binding assay; settings: concentration not given here; summary of the method: as §3
[20] = molecular target: Sigma non-opioid intracellular receptor 1 (Homo sapiens) (UniProt Q99720); assay: Binding affinity to human sigma1 receptor by radioligand binding assay; settings: concentration not given here; summary of the method: as §3
Chain of Sigma non-opioid intracellular receptor 1 (Homo sapiens) (Q99720 whole entry): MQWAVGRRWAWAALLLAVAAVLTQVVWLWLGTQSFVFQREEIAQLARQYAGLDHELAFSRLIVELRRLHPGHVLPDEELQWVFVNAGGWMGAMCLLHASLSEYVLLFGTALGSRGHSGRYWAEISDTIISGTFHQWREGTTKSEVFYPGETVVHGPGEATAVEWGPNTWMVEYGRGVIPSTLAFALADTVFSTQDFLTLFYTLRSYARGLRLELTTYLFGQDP

## O=C(N1C[C@@H]2CN(c3ncccn3)C[C@@H]2C1)C12CC3CC(CC(C3)C1)C2
[1]
  IC50: > 10 µM
[2]
  %max: 10.3%

## N#Cc1ncccc1N1C[C@H]2CN(C(=O)C34CC5CC(CC(C5)C3)C4)C[C@H]2C1
[3]
  Fu: 4.5%
[1]
  IC50: 0.553 µM
[2]
  %max: 1.3%

## O=C(N1C[C@@H]2CN(c3ccccn3)C[C@@H]2C1)C12C3C4C5C3C1C5C42 (stereo partly drawn)
[1]
  IC50: > 10 µM
[2]
  %max: 58.7%

## O=C(C1CCCCCC1)N1C[C@@H]2CN(c3ccccn3)C[C@@H]2C1
[1]
  IC50: > 10 µM
[2]
  %max: 36.5%

## O=C(N1CCC2(CCCC2)CC1)N1C[C@@H]2CN(c3ccccn3)C[C@@H]2C1
[1]
  IC50: 0.769 µM
[2]
  %max: 0.7%

## O=C(N1C[C@@H]2CN(c3ccccn3)C[C@@H]2C1)N1CCC2(CCCC2)C1
[4]
  Activity: inactive
[5]
  Fu: 5.1%
[6]
  Activity: inactive
[3]
  Fu: 9%
[1]
  IC50: 0.297 µM
[2]
  %max: -0.1%
[7]
  IC50: > 30 µM
[8]
  Activity: Active
[9]
  IC50: > 30 µM
[10]
  Activity: Active
[11]
  IC50: > 10 µM
[12]
  Activity: inactive
[13]
  IC50: > 30 µM
[14]
  IC50: > 30 µM

## CC1(C(=O)N2C[C@@H]3CN(c4ccccn4)C[C@@H]3C2)CCCCC1
[1]
  IC50: 5.14 µM
[2]
  %max: 9.3%

## CC(C)(C)[C@H]1CC[C@H](C(=O)N2C[C@H]3CN(c4ccccn4)C[C@H]3C2)CC1
[1]
  IC50: > 10 µM
[2]
  %max: 29.2%

## C[C@H]1CC[C@H](C(=O)N2C[C@H]3CN(c4ccccn4)C[C@H]3C2)CC1
[1]
  IC50: > 10 µM
[2]
  %max: 37.9%

## O=C(N1C[C@@H]2CN(c3cnccn3)C[C@@H]2C1)C12CC3CC(CC(C3)C1)C2
[3]
  Fu: 10.3%
[1]
  IC50: 0.669 µM
[2]
  %max: -1.1%

## O=C(N1C[C@@H]2CN(c3ncccc3F)C[C@@H]2C1)C12CC3CC(CC(C3)C1)C2
[1]
  IC50: 1 µM
[2]
  %max: 2.1%

## CC(C)(C)C(=O)N1C[C@@H]2CN(c3ccccn3)C[C@@H]2C1
[1]
  IC50: > 30 µM

## O=C(C1CCCCC1)N1C[C@@H]2CN(c3ccccn3)C[C@@H]2C1
[1]
  IC50: > 10 µM
[2]
  %max: 57.7%

## N#Cc1cnccc1N1C[C@H]2CN(C(=O)C34CC5CC(CC(C5)C3)C4)C[C@H]2C1
[1]
  IC50: > 10 µM
[2]
  %max: 36.8%

## O=C(N1C[C@@H]2CN(c3nccs3)C[C@@H]2C1)C12CC3CC(CC(C3)C1)C2
[1]
  IC50: > 10 µM
[2]
  %max: 56.6%

## N#Cc1cccnc1N1C[C@H]2CN(C(=O)C34CC5CC(CC(C5)C3)C4)C[C@H]2C1
[2]
  %max: 12.2%

## O=C(CC1CCCCC1)N1C[C@@H]2CN(c3ccccn3)C[C@@H]2C1
[1]
  IC50: > 10 µM
[2]
  %max: 47.6%

## CC(C)(C)CC(=O)N1C[C@@H]2CN(c3ccccn3)C[C@@H]2C1
[1]
  IC50: > 30 µM
[15]
  Activity: inactive

## O=C(N1CC2CCC(C2)C1)N1C[C@@H]2CN(c3ccccn3)C[C@@H]2C1
[2]
  %max: -5.8%

## O=C(CC12CC3CC(CC(C3)C1)C2)N1C[C@@H]2CN(c3ccccn3)C[C@@H]2C1
[2]
  %max: 0%

## O=C(N1C[C@@H]2CN(c3ccncn3)C[C@@H]2C1)C12CC3CC(CC(C3)C1)C2
[1]
  IC50: > 10 µM
[2]
  %max: 25.5%

## O=C(N1CCCCCCC1)N1C[C@@H]2CN(c3ccccn3)C[C@@H]2C1
[1]
  IC50: > 10 µM
[2]
  %max: 23.2%

## O=C(N1CC2CCCC(C2)C1)N1C[C@@H]2CN(c3ccccn3)C[C@@H]2C1
[1]
  IC50: 1.91 µM
[2]
  %max: -1.5%

## O=C(N1CCC2(CCCCC2)CC1)N1C[C@@H]2CN(c3ccccn3)C[C@@H]2C1
[3]
  Fu: 1.5%
[1]
  IC50: 0.364 µM
[2]
  %max: 1.5%

## O=C(N1C[C@@H]2CN(c3ccc(F)cn3)C[C@@H]2C1)C12CC3CC(CC(C3)C1)C2
[3]
  Fu: 1.5%
[1]
  IC50: 0.478 µM
[2]
  %max: 2.2%

## O=C(N1C[C@@H]2CN(c3cccc(F)n3)C[C@@H]2C1)C12CC3CC(CC(C3)C1)C2
[3]
  Fu: 1.2%
[1]
  IC50: 0.093 µM
[2]
  %max: 2.3%

## CC1(C)[C@@H]2CN(C(=O)N3C[C@@H]4CN(c5ccccn5)C[C@@H]4C3)C[C@@H]21
[1]
  IC50: 11.9 µM
[2]
  %max: -7.5%

## N#Cc1ccccc1N1C[C@H]2CN(C(=O)C34CC5CC(CC(C5)C3)C4)C[C@H]2C1
[3]
  Fu: 1.4%
[1]
  IC50: 0.185 µM
[2]
  %max: 6.9%

## N#Cc1ccncc1N1C[C@H]2CN(C(=O)C34CC5CC(CC(C5)C3)C4)C[C@H]2C1
[1]
  IC50: 0.833 µM
[2]
  %max: 0.1%

## O=C(N1C[C@@H]2CN(c3ccccn3)C[C@@H]2C1)C12CC3CC(CC(C3)C1)C2
[4]
  Activity: inactive
[5]
  Fu: 2.3%
[6]
  Activity: inactive
[3]
  Fu: 2.9%
[1]
  IC50: 0.085 µM
[2]
  %max: 2.2%
[7]
  IC50: > 30 µM
[16]
  inhibition: 90%
[17]
  inhibition: 52%
[9]
  IC50: > 30 µM
[11]
  IC50: 3.36 µM
[18]
  %max: 1.1%
[12]
  Activity: inactive
[13]
  IC50: 6.2 µM
[14]
  IC50: 24.3 µM
[19]
  inhibition: 60%
[20]
  inhibition: 95%

## C[C@@H]1CN(c2cccnc2C#N)CCN1C(=O)C12CC3CC(CC(C3)C1)C2
[7]
  IC50: > 30 µM
[9]
  IC50: > 30 µM
[13]
  IC50: 7 µM
[14]
  IC50: 12.4 µM
